This note sets out measurements from ChEMBL document CHEMBL4406821, “Novel dual inhibitors targeting CDK4 and VEGFR2 synergistically suppressed cancer progression and angiogenesis” (Eur J Med Chem, 2019).

Calls of active or inactive are those of the source. The rule behind the calls is not given here.

Data set [1] addresses G protein-coupled receptor kinase 5 (Homo sapiens) (UniProt P34947). As to the kind of experiment: Inhibition of recombinant human full length GRK5 at 1 uM using casein as substrate incubated for 40 mins in presence of [gamma-33P]-ATP by scintillation counting method relative to control. In short, it runs like this: (§1)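 Tested at a single 1 uM in an outsourced commercial kinase-profiling panel, read as percent inhibition. Each value is the mean of two independent experiments.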

In data set [2] the target is Tyrosine-protein kinase receptor UFO (Homo sapiens) (UniProt P30530). As to the kind of experiment: Inhibition of recombinant human AXL (473 to end residues) at 1 uM using KKSRGDYMTMQIG as substrate incubated for 40 mins in presence of [gamma-33P]-ATP by scintillation counting method relative to control. In outline:
(§2)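 Kinase panel profiling at 1 μM performed by Eurofins KinaseProfiler; percent inhibition reported as mean of two independent experiments.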

Data set [3] has as its target Serine/threonine-protein kinase Chk1 (Homo sapiens) (UniProt O14757). As to the kind of experiment: Inhibition of recombinant full length human CHK1 at 1 uM using KKKVSRSGLYRSP as substrate incubated for 40 mins in presence of [gamma-33P]-ATP by scintillation counting method relative to control. In outline:
as §2

In data set [4] the target is Eukaryotic translation initiation factor 2-alpha kinase 3 (Homo sapiens) (UniProt Q9NZJ5). As to the kind of experiment: Inhibition of recombinant human PEK (536 to end residues) at 1 uM using RSRSRSRSRSRSRSR as substrate incubated for 40 mins in presence of [gamma-33P]-ATP by scintillation counting method relative to control.
Data set [5] addresses Tyrosine-protein kinase Fes/Fps (Homo sapiens) (UniProt P07332). As to the kind of experiment: Inhibition of recombinant human FES (2 to end residues) at 1 uM using poly(Glu, Tyr) 4:1 as substrate incubated for 40 mins in presence of [gamma-33P]-ATP by scintillation counting method relative to control.
The target of data set [6] is NUAK family SNF1-like kinase 1 (Homo sapiens) (UniProt O60285). Briefly: Inhibition of recombinant human ARK5 (2 to end residues) at 1 uM using KKKVSRSGLYRSP as substrate incubated for 40 mins in presence of [gamma-33P]-ATP by scintillation counting method relative to control. In outline: as §2
The target in data set [7] is Beta-adrenergic receptor kinase 1 (Homo sapiens) (UniProt P25098). Briefly: Inhibition of recombinant human full length GRK2 at 1 uM using casein as substrate incubated for 40 mins in presence of [gamma-33P]-ATP by scintillation counting method relative to control. In short, it runs like this: as §1
Data set [8] relates to T47D. As to the kind of experiment: Induction of apoptosis in human T47D cells assessed as decrease in Rb phosphorylation incubated for 48 hrs by Western blot analysis. In kind it is functional, cell-based. In outline: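 Cancer cells were exposed to graded concentrations for 48 h, washed three times in PBS and lysed in RIPA buffer. Immunoblots were probed with anti-Rb, anti-phospho-Rb, anti-Ki67 and anti-Bcl-2, each at 1:1000. β-actin served as loading control.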
On the technique in general: Immunoblotting shows a protein as a band on a membrane.

Data set [9] deals with Serine/threonine-protein kinase tousled-like 1 (Homo sapiens) (UniProt Q9UKI8). Briefly: Inhibition of recombinant human full length TLK1 at 1 uM using casein as substrate incubated for 40 mins in presence of [gamma-33P]-ATP by scintillation counting method relative to control.
In data set [10] the target is Insulin receptor (Homo sapiens) (UniProt P06213). As to the kind of experiment: Inhibition of recombinant activated human IR (1005 to 1310 residues) at 1 uM using KKKSPGEYVNIEFG as substrate incubated for 40 mins in presence of [gamma-33P]-ATP by scintillation counting method relative to control. In short, it runs like this:
as §2

Data set [11] in a line: Toxicity in NOD/SCID BALB/c mouse xenografted with human SiHa cells assessed as toxic effects in liver at 40 mg/kg, po administered for 48 hrs by hematoxylin and eosin staining method. In kind it is organism-based. To be noted: in vivo.
In data set [12] the target is Protein kinase C epsilon type (Homo sapiens) (UniProt Q02156). Briefly: Inhibition of recombinant human PKCepsilon (2 to end residues) at 1 uM using ERMRPRKRQGSVRRRV as substrate incubated for 40 mins in presence of [gamma-33P]-ATP by scintillation counting method relative to control.
Data set [13] concerns the target Protein kinase C gamma type (Homo sapiens) (UniProt P05129). As to the kind of experiment: Inhibition of recombinant human full length PKCgamma at 1 uM using histone H1 as substrate incubated for 40 mins in presence of [gamma-33P]-ATP by scintillation counting method relative to control.
In data set [14] the target is LIM domain kinase 1 (Homo sapiens) (UniProt P53667). Briefly: Inhibition of recombinant human LIMK1 (285 to 638 residues) at 1 uM using cofilin as substrate incubated for 40 mins in presence of [gamma-33P]-ATP by scintillation counting method relative to control.
For data set [15], the target named is Serine/threonine-protein kinase D2 (Homo sapiens) (UniProt Q9BZL6). As to the kind of experiment: Inhibition of recombinant human full length PKD2 at 1 uM using KKLNRTLSVA as substrate incubated for 40 mins in presence of [gamma-33P]-ATP by scintillation counting method relative to control.
For data set [16], the target named is Serine/threonine-protein kinase PLK2 (Homo sapiens) (UniProt Q9NYY3). As to the kind of experiment: Inhibition of recombinant human SNK (65 to 409 residues) at 1 uM using casein as substrate incubated for 40 mins in presence of [gamma-33P]-ATP by scintillation counting method relative to control.
Data set [17] addresses eIF-2-alpha kinase GCN2 (Homo sapiens) (UniProt Q9P2K8). Briefly: Inhibition of recombinant full length human GCN2 at 1 uM using RSRSRSRSRSRSRSR as substrate incubated for 40 mins in presence of [gamma-33P]-ATP by scintillation counting method relative to control. In short, it runs like this: as §1
A short description of data set [18]: Clearance in Sprague-Dawley rat at 10 mg/kg, po by HPLC-MS analysis. In kind it is ADME, organism-based. The note with it: in vivo. In short, it runs like this: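 Rats fitted with jugular vein catheters for serial blood sampling. Compound dissolved in saline with 5% (v/v) DMSO and given as a single 10 mg/kg dose iv or po after an overnight fast, n = 5 per group. Plasma isolated at once and measured by HPLC with tandem MS detection. Parameters derived by noncompartmental fitting.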

The target of data set [19] is Serine/threonine-protein kinase PLK1 (Homo sapiens) (UniProt P53350). As to the kind of experiment: Inhibition of recombinant human full length PLK1 at 1 uM using casein as substrate incubated for 40 mins in presence of [gamma-33P]-ATP by scintillation counting method relative to control.
For data set [20], the system named is Macrophage colony-stimulating factor 1 receptor (Homo sapiens), P07333 [Y969C]. Briefly: Inhibition of recombinant human FMS Y969C mutant (538 to end residues) at 1 uM using EEEEYEEEEEEYY as substrate incubated for 40 mins in presence of [gamma-33P]-ATP by scintillation counting method relative to control.
The nature of data set [21]: Toxicity in NOD/SCID BALB/c mouse xenografted with human SiHa cells assessed as toxic effects in heart at 40 mg/kg, po administered for 48 hrs by hematoxylin and eosin staining method. In kind it is organism-based. To be noted: in vivo.
Data set [22] has as its system T47D. As to the kind of experiment: Induction of cell cycle arrest in human T47D cells assessed as accumulation in G2/M phase at 20 to 40 nM incubated for 36 hrs by propidium iodide staining based flow cytometry. Format: functional. In short, it runs like this:
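Cells were treated with graded concentrations for 36 h, then fixed overnight in 70% ice-cold ethanol at 4°C and resuspended in PBS. Staining used 50 µg/ml PI plus 5 µg/ml RNase at 37°C for 30 min. DNA content was analysed by FACS to give G0/G1, S and G2/M fractions.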

Chain of Macrophage colony-stimulating factor 1 receptor (Homo sapiens), P07333 [Y969C] (P07333 whole entry Y969C): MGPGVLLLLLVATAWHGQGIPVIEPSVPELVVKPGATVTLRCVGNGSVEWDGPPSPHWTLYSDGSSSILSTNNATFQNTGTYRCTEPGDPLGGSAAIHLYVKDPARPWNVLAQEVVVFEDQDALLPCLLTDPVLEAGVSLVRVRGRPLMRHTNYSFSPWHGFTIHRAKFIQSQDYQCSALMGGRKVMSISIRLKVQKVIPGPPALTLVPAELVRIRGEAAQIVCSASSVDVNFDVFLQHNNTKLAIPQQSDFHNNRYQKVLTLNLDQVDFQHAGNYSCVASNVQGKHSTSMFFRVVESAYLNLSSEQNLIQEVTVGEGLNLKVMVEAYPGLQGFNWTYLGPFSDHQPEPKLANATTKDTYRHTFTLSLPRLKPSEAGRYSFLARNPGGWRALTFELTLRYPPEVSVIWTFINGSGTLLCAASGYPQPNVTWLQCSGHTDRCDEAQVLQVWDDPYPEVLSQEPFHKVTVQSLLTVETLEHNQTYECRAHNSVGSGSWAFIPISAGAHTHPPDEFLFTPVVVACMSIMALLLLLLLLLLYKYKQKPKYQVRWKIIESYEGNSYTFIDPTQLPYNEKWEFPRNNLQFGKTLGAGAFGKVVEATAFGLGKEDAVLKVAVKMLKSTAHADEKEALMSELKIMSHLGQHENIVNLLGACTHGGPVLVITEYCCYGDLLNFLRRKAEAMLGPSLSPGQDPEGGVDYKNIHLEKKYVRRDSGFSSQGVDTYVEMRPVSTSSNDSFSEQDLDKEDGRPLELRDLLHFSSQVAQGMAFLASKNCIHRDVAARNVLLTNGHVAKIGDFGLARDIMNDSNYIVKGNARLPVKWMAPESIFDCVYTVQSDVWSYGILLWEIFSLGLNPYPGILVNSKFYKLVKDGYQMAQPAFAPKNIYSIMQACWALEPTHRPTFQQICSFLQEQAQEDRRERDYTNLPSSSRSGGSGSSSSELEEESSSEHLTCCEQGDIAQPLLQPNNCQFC
Chain of Serine/threonine-protein kinase D2 (Homo sapiens) (Q9BZL6 whole entry, the tested form may be a part): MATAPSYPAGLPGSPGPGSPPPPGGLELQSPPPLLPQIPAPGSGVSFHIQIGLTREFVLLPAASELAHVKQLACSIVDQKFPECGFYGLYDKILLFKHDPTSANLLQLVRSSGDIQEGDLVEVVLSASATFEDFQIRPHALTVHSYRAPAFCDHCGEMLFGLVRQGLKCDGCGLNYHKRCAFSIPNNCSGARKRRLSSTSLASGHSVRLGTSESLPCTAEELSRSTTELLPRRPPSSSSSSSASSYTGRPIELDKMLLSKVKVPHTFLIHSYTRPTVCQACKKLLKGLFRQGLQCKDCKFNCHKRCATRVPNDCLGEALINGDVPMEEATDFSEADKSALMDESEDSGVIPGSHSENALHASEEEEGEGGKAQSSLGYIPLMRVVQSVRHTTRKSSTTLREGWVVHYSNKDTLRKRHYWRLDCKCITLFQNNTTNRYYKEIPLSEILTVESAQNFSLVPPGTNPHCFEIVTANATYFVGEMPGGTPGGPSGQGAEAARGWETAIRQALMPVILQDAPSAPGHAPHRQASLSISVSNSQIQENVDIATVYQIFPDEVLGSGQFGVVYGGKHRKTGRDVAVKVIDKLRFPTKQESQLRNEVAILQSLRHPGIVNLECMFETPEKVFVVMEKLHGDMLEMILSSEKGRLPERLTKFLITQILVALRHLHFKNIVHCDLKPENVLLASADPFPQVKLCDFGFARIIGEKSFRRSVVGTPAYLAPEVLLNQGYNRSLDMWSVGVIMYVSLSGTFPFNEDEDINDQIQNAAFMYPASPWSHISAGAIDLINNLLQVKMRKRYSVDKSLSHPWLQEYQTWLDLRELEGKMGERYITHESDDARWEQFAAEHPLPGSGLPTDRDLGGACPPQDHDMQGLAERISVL
Chain of Serine/threonine-protein kinase PLK2 (Homo sapiens) (Q9NYY3 whole entry, looked up, the tested form may be a part): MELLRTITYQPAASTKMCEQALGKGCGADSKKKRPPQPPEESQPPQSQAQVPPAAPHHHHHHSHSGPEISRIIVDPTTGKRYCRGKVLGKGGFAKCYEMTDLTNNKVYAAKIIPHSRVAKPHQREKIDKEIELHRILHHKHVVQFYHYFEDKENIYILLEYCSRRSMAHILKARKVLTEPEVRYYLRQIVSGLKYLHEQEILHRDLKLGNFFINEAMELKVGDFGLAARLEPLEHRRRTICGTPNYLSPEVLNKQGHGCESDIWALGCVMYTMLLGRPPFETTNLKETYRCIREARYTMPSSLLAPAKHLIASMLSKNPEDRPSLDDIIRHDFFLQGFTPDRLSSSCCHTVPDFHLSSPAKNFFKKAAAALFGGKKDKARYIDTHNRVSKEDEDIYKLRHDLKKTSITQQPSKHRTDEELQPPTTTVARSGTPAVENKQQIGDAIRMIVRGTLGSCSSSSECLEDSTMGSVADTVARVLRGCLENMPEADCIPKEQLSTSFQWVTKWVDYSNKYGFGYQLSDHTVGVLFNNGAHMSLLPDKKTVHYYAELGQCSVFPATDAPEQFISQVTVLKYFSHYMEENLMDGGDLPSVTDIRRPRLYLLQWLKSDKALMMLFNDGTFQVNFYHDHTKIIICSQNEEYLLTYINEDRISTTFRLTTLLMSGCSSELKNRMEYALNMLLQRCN
Chain of Tyrosine-protein kinase Fes/Fps (Homo sapiens) (P07332 whole entry): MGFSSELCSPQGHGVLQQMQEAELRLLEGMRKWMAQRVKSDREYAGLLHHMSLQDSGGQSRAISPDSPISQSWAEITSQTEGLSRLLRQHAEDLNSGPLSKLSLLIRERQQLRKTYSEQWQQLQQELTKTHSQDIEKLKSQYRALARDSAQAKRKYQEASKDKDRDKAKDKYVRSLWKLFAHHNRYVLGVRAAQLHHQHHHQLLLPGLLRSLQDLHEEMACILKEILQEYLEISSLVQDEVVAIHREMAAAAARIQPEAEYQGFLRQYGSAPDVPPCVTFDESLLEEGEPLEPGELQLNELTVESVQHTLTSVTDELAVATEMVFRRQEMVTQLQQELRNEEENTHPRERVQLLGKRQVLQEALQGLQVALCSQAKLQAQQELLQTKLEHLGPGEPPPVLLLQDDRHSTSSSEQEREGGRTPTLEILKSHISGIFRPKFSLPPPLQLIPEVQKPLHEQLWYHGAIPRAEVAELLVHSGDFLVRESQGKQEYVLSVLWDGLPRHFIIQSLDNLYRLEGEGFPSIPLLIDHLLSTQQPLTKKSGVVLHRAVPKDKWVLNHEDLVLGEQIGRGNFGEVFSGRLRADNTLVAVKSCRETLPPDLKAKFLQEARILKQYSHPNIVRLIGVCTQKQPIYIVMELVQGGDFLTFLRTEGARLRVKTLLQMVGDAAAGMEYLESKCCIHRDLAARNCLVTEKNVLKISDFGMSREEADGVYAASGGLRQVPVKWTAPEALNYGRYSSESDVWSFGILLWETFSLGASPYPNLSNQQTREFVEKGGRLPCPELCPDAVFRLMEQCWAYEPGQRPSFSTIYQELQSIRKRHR
Chain of Insulin receptor (Homo sapiens) (P06213 28-758 limits assumed): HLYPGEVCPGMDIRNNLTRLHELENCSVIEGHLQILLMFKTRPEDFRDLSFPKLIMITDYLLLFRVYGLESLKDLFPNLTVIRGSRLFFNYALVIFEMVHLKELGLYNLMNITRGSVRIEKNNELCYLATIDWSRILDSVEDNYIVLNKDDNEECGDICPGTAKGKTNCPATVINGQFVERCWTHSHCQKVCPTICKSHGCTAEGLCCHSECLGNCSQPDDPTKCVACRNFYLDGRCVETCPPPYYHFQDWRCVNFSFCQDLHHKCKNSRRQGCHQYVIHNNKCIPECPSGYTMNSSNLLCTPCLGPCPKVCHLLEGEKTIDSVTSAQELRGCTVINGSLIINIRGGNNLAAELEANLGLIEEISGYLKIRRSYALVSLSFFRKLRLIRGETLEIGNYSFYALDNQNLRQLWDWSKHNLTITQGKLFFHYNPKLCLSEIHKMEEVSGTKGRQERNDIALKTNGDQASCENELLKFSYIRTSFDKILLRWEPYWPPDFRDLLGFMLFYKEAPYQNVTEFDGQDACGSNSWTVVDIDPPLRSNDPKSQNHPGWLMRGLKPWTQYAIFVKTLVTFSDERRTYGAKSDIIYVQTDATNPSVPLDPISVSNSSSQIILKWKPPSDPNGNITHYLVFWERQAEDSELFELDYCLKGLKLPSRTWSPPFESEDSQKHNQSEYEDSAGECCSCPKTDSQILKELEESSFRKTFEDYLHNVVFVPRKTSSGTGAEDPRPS
Chain of Insulin receptor (Homo sapiens) (P06213 763-1382 limits assumed): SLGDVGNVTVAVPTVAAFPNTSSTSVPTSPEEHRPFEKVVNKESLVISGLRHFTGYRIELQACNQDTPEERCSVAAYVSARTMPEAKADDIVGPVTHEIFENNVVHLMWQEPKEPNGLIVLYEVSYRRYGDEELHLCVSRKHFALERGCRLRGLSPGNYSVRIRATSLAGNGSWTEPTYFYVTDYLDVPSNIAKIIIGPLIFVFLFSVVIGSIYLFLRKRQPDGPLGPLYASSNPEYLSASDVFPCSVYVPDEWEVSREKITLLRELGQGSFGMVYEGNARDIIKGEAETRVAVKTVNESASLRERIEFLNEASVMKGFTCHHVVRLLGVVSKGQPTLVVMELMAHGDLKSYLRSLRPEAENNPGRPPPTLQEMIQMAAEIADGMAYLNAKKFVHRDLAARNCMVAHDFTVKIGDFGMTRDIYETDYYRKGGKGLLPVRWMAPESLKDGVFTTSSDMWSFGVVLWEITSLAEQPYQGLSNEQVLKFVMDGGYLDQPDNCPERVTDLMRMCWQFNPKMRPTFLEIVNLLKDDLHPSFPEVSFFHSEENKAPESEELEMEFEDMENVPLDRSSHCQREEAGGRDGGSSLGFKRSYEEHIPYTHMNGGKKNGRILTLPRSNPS

As usually defined, the inhibition is the percentage by which the read-out fell short of the control. One may read the CL/F as clearance divided by bioavailability, as obtained after extravascular dosing. `Cc1ccc(NC(=O)C2(C(=O)Nc3ccc(Nc4ncc(F)c(-c5cc(F)c6nc(C)n(C(C)C)c6c5)n4)cc3)CC2)cc1`: the inhibition turned out to be 0% in data set [1]; 65% in [2]; 28% in data set [3]; 2% in data set [4]; 89% in data set [5]; 69% in [6]. Besides, the inhibition amounted to 0% in [7]; 31% in data set [9]; 27% in data set [10]; 16% in data set [12]; 23% in data set [13]; 24% in data set [14]. For the same compound, the inhibition in data set [15] amounted to 17%; in [16], 47%; in data set [17] it was 0%; in data set [19] it was 23%; in data set [20], 73%. Moreover, the Activity result in [8] is “Dose-dependent effect”; in data set [11], “Non-Toxic”; in [21] it was “Non-Toxic”. This compound had a CL/F in data set [18] of 33.3 mL/min/kg. Also, in data set [22], the outcome was Active.
